{"data": "Results gathered from unrelated publications", "note": "Each line is one published result; the experiments were not run side by side."}
{"SMILES": "Cc1ccc(C(=O)N(CCCN)[C@@H](c2oc3cc(Cl)ccc3c(=O)c2Cc2ccccc2)C(C)C)cc1", "species": "human", "sample": "plasma", "route": "intravenous", "dose": "6 mg/m²", "notes": "single dose, patients, infusion", "AUC": "8150 ng·h/mL"}
{"SMILES": "COc1cc(C(=O)NC2CCN(C)CC2)c(F)cc1Nc1ncc(C(F)(F)F)c(Oc2cccc3c2C(=O)N(C)C3)n1", "species": "human", "sample": "plasma", "route": "oral", "dose": "200 mg", "notes": "multiple doses, once daily, steady state, patients", "AUC": "43.7 µM·h"}
{"SMILES": "CC(C)(C)OC[C@@H]1C(=O)NCCN1C(=O)C[C@H](N)Cc1cc(F)c(F)cc1F", "species": "human", "sample": "plasma", "route": "oral", "dose": "5 mg", "notes": "multiple doses, once daily, steady state", "AUC": "94.2 ng·h/mL"}
{"SMILES": "CS(=O)(=O)CCNCc1ccc(-c2ccc3ncnc(Nc4ccc(OCc5cccc(F)c5)c(Cl)c4)c3c2)o1", "species": "human", "sample": "serum", "route": "oral", "dose": "1250 mg", "notes": "single dose, fed", "AUC": "27300 ng·h/mL"}
{"SMILES": "CS(=O)(=O)CCC#N", "species": "human", "sample": "plasma", "route": "oral", "dose": "300 mg", "notes": "multiple doses, once daily", "AUC": "260000 ng·h/mL"}
{"SMILES": "NS(=O)(=O)NCCNc1nonc1C(=NO)Nc1ccc(F)c(Br)c1", "species": "human", "sample": "plasma", "route": "oral", "dose": "600 mg", "notes": "multiple doses, twice daily, steady state, patients", "AUC": "22.9 µM·h"}
{"SMILES": "Cn1c(=O)oc2ccc(-c3ccc(C[C@@H](C#N)NC(=O)[C@@H]4CNCCCO4)cc3)cc21", "species": "male human", "sample": "plasma", "route": "oral", "dose": "65 mg", "notes": "single dose, healthy volunteers", "AUC": "24.7 µM·h"}
{"SMILES": "COc1ccc(Oc2cc(N(C)CCOc3ccc(CC4SC(=O)NC4=O)cc3)ncn2)cc1 (stereo not shown)", "species": "male human", "sample": "plasma", "route": "oral", "dose": "0.5 mg", "notes": "multiple doses, once daily, steady state", "AUC": "333 ng·h/mL"}
{"SMILES": "C[C@@H](c1ccc2nccn2c1)n1nnc2ncc(-c3cnn(C)c3)nc21", "species": "human", "sample": "plasma", "route": "oral", "dose": "600 mg", "AUC": "12800 ng·h/mL"}
{"SMILES": "COc1cc(C(=O)NC2CCN(C)CC2)c(F)cc1Nc1ncc(C(F)(F)F)c(Oc2cccc3c2C(=O)N(C)C3)n1", "species": "human", "sample": "plasma", "route": "oral", "dose": "100 mg", "notes": "multiple doses, once daily, steady state, patients", "AUC": "16.3 µM·h"}
